Laboratory results as given in ChEMBL document CHEMBL1137414, “3'-Substituted 7-halogenoindirubins, a new class of cell death inducing agents” (J Med Chem, 2006).

What was measured:
[1] = Inhibition of starfish CDK1/cyclin B in presence of 15 uM ATP; design: species or system Marthasterias glacialis
[2] = test system: SH-SY5Y; experiment: Survival of human SH-SY5Y cells at 25 uM by MTS reduction assay; assay type: functional, cell-based; details: for viability at 25 µM: Homo sapiens, SH-SY5Y, read-out: Survival
Outline: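 Viability was read by MTS reduction and expressed as percent of untreated cells, as the average ± SE of three independent measurements, representative of two independent experiments.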

[3] = target: Cyclin-dependent kinase 5/CDK5 activator 1 (Homo sapiens, UniProt Q00535); experiment: (§1) Inhibition of mammalian CDK5/p25; assay type: protein-complex assay
Outline: (§2)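 Recombinant CDK5 and p25, each expressed in E. coli as GST fusions and affinity-purified on glutathione agarose, mixed in equal amounts. Phosphate incorporation onto P81 paper read by scintillation counting, blank subtracted. Activity taken as % of uninhibited. IC50 from dose-response curves.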

[4] = target: Cyclin-dependent kinase 5/CDK5 activator 1 (Homo sapiens, UniProt Q00535+Q15078); experiment: as §1; assay type: protein-complex assay; outline: as §2
[5] = test system: SH-SY5Y; experiment: Death of human SH-SY5Y cells in absence of 20 uM Q-VD-OPh by MTS reduction assay; assay type: functional, cell-based; details: Homo sapiens, SH-SY5Y; read-out: IC50
[6] = test system: SH-SY5Y; experiment: Death of human SH-SY5Y cells at 25 uM after 48 hrs by LDH release assay; assay type: functional
Outline: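 SH-SY5Y human neuroblastoma cells were grown in DMEM with 2 mM L-glutamine, antibiotics and 10% FCS at 37 °C under 5% CO2. […] Lactate dehydrogenase release was measured 48 h after addition and expressed as percent cell death.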

[7] = test system: SH-SY5Y; experiment: Death of human SH-SY5Y cells in presence of 20 uM Q-VD-OPh by MTS reduction assay; assay type: functional, cell-based; details: Homo sapiens, SH-SY5Y
[8] = test system: SH-SY5Y; experiment: Survival of human SH-SY5Y cells after 48 hrs by MTS reduction assay; assay type: functional, cell-based; details: Homo sapiens, SH-SY5Y, 48 h
[9] = test system: SH-SY5Y; experiment: Survival of human SH-SY5Y cells after 24 hrs by MTS reduction assay; assay type: functional, cell-based; details: Homo sapiens, SH-SY5Y, 24 h

Chain of Cyclin-dependent kinase 5/CDK5 activator 1 (Homo sapiens, UniProt Q00535) (Q00535 whole entry, the tested form may be a part): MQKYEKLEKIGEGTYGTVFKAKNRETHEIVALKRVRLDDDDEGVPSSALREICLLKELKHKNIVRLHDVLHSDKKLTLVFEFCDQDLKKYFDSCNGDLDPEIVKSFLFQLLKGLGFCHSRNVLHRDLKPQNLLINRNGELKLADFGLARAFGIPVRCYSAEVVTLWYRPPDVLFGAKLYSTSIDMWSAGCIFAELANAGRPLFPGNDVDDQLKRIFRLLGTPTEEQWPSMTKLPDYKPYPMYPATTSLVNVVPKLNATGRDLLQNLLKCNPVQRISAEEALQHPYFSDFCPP
Chain of Cyclin-dependent kinase 5/CDK5 activator 1 (Homo sapiens, UniProt Q00535) (Q15078 whole entry, further chain, the tested form may be a part): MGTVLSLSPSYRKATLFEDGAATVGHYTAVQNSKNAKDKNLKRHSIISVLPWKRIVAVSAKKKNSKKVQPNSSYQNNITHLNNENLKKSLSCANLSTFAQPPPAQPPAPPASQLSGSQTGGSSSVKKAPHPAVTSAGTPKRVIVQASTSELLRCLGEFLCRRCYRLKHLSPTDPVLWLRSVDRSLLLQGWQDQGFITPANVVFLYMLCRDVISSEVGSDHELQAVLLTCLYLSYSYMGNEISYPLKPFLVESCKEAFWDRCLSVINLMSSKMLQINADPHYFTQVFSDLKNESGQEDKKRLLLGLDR
Chain of Cyclin-dependent kinase 5/CDK5 activator 1 (Homo sapiens, UniProt Q00535+Q15078) (Q00535 whole entry): as the sequence (Q00535 whole entry, the tested form may be a part) above
Chain of Cyclin-dependent kinase 5/CDK5 activator 1 (Homo sapiens, UniProt Q00535+Q15078) (Q15078 whole entry): as the sequence (Q15078 whole entry, further chain, the tested form may be a part) above

O=C1C(c2c(O)[nH]c3c(I)cccc23)=Nc2ccccc21
IC50 [1]: > 10 µM
viability at 25 µM [2]: 96%
IC50 [3]: > 100 µM

CO/N=C1/C(c2c(O)[nH]c3c(Cl)cccc23)=Nc2ccccc21
IC50 [1]: > 10 µM
viability at 25 µM [2]: 97%
IC50 [3]: > 100 µM

Cn1c(O)c(C2=Nc3ccccc3/C2=N\OCCN2CCOCC2)c2cccc(Br)c21
Survival [2]: 98%
IC50 [4]: > 10 µM

CO/N=C1/C(c2c(O)n(C)c3c(F)cccc23)=Nc2ccccc21
IC50 [1]: > 10 µM
viability at 25 µM [2]: 107%
IC50 [3]: > 100 µM

Cl.Cn1c(O)c(C2=Nc3ccccc3/C2=N\OCCN2CCOCC2)c2cccc(Br)c21
IC50 [1]: > 10 µM
viability at 25 µM [2]: 90%
IC50 [3]: > 10 µM

CO/N=C1/C(c2c(O)[nH]c3c(F)cccc23)=Nc2ccccc21
IC50 [1]: > 10 µM
viability at 25 µM [2]: 105%
IC50 [3]: > 100 µM

Cn1c(O)c(C2=Nc3ccccc3/C2=N\OCCBr)c2cccc(Br)c21
IC50 [1]: > 10 µM
viability at 25 µM [2]: 99%
IC50 [3]: > 10 µM

CC(=O)O/N=C1/C(c2c(O)n(C)c3c(I)cccc23)=Nc2ccccc21
IC50 [1]: > 10 µM
viability at 25 µM [2]: 82%
IC50 [3]: > 100 µM

Oc1[nH]c2c(Br)cccc2c1C1=Nc2ccccc2/C1=N\OCCn1ccnc1
Survival [2]: 59%
IC50 [4]: > 10 µM

CC(=O)O/N=C1/C(c2c(O)[nH]c3c(Cl)cccc23)=Nc2ccccc21
IC50 [1]: > 10 µM
viability at 25 µM [2]: 89%
IC50 [3]: > 100 µM

O=Nc1c(-c2c(O)[nH]c3c(I)cccc23)[nH]c2ccccc12
IC50 [1]: 66 µM
viability at 25 µM [2]: 64%
IC50 [3]: 77 µM

Cn1c(O)c(C2=Nc3ccccc3C2=O)c2cccc(Br)c21
IC50 [1]: 100 µM
viability at 25 µM [2]: 98%
IC50 [3]: > 100 µM

Cn1c(O)c(-c2[nH]c3ccccc3c2N=O)c2cccc(I)c21
IC50 [1]: > 100 µM
viability at 25 µM [2]: 74%
IC50 [3]: > 100 µM

O=C1C(c2c(O)[nH]c3c(F)cccc23)=Nc2ccccc21
IC50 [1]: 10 µM
viability at 25 µM [2]: 70%
IC50 [3]: ≥ 10 µM

Cn1c(O)c(C2=Nc3ccccc3C2=O)c2cccc(Cl)c21
IC50 [1]: > 10 µM
viability at 25 µM [2]: 94%
IC50 [3]: > 100 µM

O=C1Nc2ccccc2/C1=C1/Nc2ccccc2C1=O [INDIRUBIN]
viability at 25 µM [2]: 104%

CO/N=C1/C(c2c(O)n(C)c3c(I)cccc23)=Nc2ccccc21
IC50 [1]: > 10 µM
viability at 25 µM [2]: 99%
IC50 [3]: > 100 µM

CCN(CC)CCO/N=C1/C(c2c(O)n(C)c3c(Br)cccc23)=Nc2ccccc21.Cl
IC50 [5]: 18 µM
Activity [6]: 58%
IC50 [1]: > 10 µM
IC50 [7]: > 25 µM
Survival [2]: 15%
IC50 [3]: > 10 µM

CO/N=C1\C(c2c(O)[nH]c3ccccc23)=Nc2ccccc21
IC50 [1]: 1.4 µM
viability at 25 µM [2]: 86%
IC50 [3]: 0.4 µM

Cn1c(O)c(-c2[nH]c3ccccc3c2N=O)c2cccc(Cl)c21
IC50 [1]: > 100 µM
viability at 25 µM [2]: 94%
IC50 [3]: > 100 µM

O=Nc1c(-c2c(O)[nH]c3ccccc23)[nH]c2ccccc12 [INDIRUBIN-3-MONOXIME]
IC50 [5]: 13 µM
Activity [6]: 33%
IC50 [7]: > 25 µM
IC50 [8]: 12 µM
viability at 25 µM [2]: 27%
IC50 [9]: > 25 µM

O=C1Nc2cc(Br)ccc2/C1=C1/Nc2ccccc2/C1=N\O [6BIO]
Activity [6]: 80%
viability at 25 µM [2]: 5%

Cn1c(O)c(C2=Nc3ccccc3/C2=N\OCCn2ccnc2)c2cccc(Br)c21
IC50 [1]: > 10 µM
viability at 25 µM [2]: 85%
IC50 [3]: > 10 µM

O=C1C(c2c(O)[nH]c3c(Br)cccc23)=Nc2ccccc21
IC50 [1]: > 100 µM
viability at 25 µM [2]: 92%
IC50 [3]: > 100 µM

Oc1[nH]c2c(Br)cccc2c1C1=Nc2ccccc2/C1=N\OCCBr
IC50 [1]: > 100 µM
viability at 25 µM [2]: 87%
IC50 [3]: 25 µM

CC(=O)O/N=C1/C(c2c(O)n(C)c3c(Br)cccc23)=Nc2ccccc21
IC50 [1]: 70 µM
viability at 25 µM [2]: 95%
IC50 [3]: > 100 µM

Cn1c(O)c(-c2[nH]c3ccccc3c2N=O)c2cccc(Br)c21
IC50 [1]: > 100 µM
viability at 25 µM [2]: 84%
IC50 [3]: > 100 µM

CO/N=C1/C(c2c(O)[nH]c3c(I)cccc23)=Nc2ccccc21
IC50 [1]: > 10 µM
viability at 25 µM [2]: 84%
IC50 [3]: > 100 µM

Cn1c(O)c(C2=Nc3ccccc3C2=O)c2cccc(I)c21
IC50 [1]: > 10 µM
Survival ([2]; sh-sy5y): 93%
IC50 [3]: > 100 µM

Cn1c(O)c(-c2[nH]c3ccccc3c2N=O)c2ccccc21
IC50 [1]: 73 µM
viability at 25 µM [2]: 100%

Cn1c(O)c(-c2[nH]c3ccccc3c2N=O)c2cccc(F)c21
IC50 [1]: > 100 µM
viability at 25 µM [2]: 99%
IC50 [3]: > 100 µM

Cn1c(O)c(C2=Nc3ccccc3C2=O)c2ccccc21
IC50 [1]: 100 µM
viability at 25 µM [2]: 98%

CC(=O)O/N=C1/C(c2c(O)n(C)c3c(F)cccc23)=Nc2ccccc21
IC50 [1]: > 10 µM
viability at 25 µM [2]: 105%
IC50 [3]: > 100 µM

CC(=O)O/N=C1\C(c2c(O)[nH]c3ccccc23)=Nc2ccccc21
viability at 25 µM [2]: 36%
IC50 [3]: 0.7 µM

O=C1C(c2c(O)[nH]c3c(Cl)cccc23)=Nc2ccccc21
IC50 [1]: > 10 µM
viability at 25 µM [2]: 92%
IC50 [3]: > 100 µM

Cl.Oc1[nH]c2c(Br)cccc2c1C1=Nc2ccccc2/C1=N\OCCN1CCOCC1
IC50 [1]: > 100 µM
Survival [2]: 76%
IC50 [3]: > 10 µM

CCN(CC)C(=O)O/N=C1/C(c2c(O)n(C)c3c(Br)cccc23)=Nc2ccccc21
IC50 [1]: > 10 µM
viability at 25 µM [2]: 105%
IC50 [3]: > 10 µM

CC(=O)O/N=C1/C(c2c(O)[nH]c3c(Br)cccc23)=Nc2ccccc21
IC50 [1]: > 100 µM
viability at 25 µM [2]: 61%
IC50 [3]: > 100 µM

CC(=O)O/N=C1/C(c2c(O)[nH]c3c(I)cccc23)=Nc2ccccc21
IC50 [1]: > 10 µM
viability at 25 µM [2]: 67%
IC50 [3]: > 100 µM

CC(=O)O/N=C1/C(c2c(O)n(C)c3c(Cl)cccc23)=Nc2ccccc21
IC50 [1]: > 10 µM
viability at 25 µM [2]: 96%
IC50 [3]: > 100 µM

O=Nc1c(-c2c(O)[nH]c3c(F)cccc23)[nH]c2ccccc12
IC50 [1]: 1.5 µM
viability at 25 µM [2]: 46%
IC50 [3]: 0.51 µM

O=C1Nc2ccc(Br)cc2/C1=C1/Nc2ccccc2/C1=N\O [INDIRUBIN 2]
IC50 [5]: 13 µM
Activity [6]: 59%
IC50 [1]: 0.045 µM
IC50 [7]: 23 µM
IC50 [8]: 12 µM
viability at 25 µM [2]: 13%
IC50 [9]: 18 µM
IC50 [3]: 0.028 µM

CC(=O)O/N=C1/C(c2c(O)[nH]c3c(F)cccc23)=Nc2ccccc21
IC50 [1]: 15 µM
viability at 25 µM [2]: 39%
IC50 [3]: > 100 µM

CCN(CC)C(=O)O/N=C1/C(c2c(O)[nH]c3c(Br)cccc23)=Nc2ccccc21
IC50 [1]: > 100 µM
viability at 25 µM [2]: 106%
IC50 [3]: > 100 µM

CO/N=C1/C(c2c(O)[nH]c3c(Br)cccc23)=Nc2ccccc21
IC50 [1]: > 100 µM
viability at 25 µM [2]: 97%
IC50 [3]: > 100 µM

CO/N=C1/C(c2c(O)n(C)c3c(Br)cccc23)=Nc2ccccc21
IC50 [1]: > 100 µM
viability at 25 µM [2]: 100%
IC50 [3]: > 100 µM

Cn1c(O)c(C2=Nc3ccccc3C2=O)c2cccc(F)c21
IC50 [1]: > 10 µM
viability at 25 µM [2]: 101%
IC50 [3]: > 100 µM

CO/N=C1/C(c2c(O)n(C)c3c(Cl)cccc23)=Nc2ccccc21
IC50 [1]: > 10 µM
viability at 25 µM [2]: 99%
IC50 [3]: > 100 µM
